Efflux pump inh – inhibitors of Candida efflux pumps in yeast, primary screen, S. cerevisiae, Nile Red, multiplex; hit rate 0.44% among 330,000; AID 485275, 2010; S. cerevisiae Candida pump triplex; inhibition, % at 10 µM;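 active = plate passing quality check with inhibition over a set limit, or well fluorescence over plate mean plus 4 SD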;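 also: Nile Red retained in pooled yeast measured as flow cytometry median fluorescence; 0% = buffer negative control and 100% = Enniatin B positive control; higher means more Nile Red kept so more efflux inhibition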
MT1-MMP act inh – blockers of MT1-MMP proenzyme processing, primary screen, HT1080 RFP-PRO-GFP cells, GFP/RFP fluorescence. Matrix metalloproteinase-14 (Homo sapiens), P50281. GFP/RFP ratio change, % at 20 µM. hit rate 0.061% among 360,000. GFP/RFP ratio fluorescence, overnight; percent of plate control window, DMSO zero;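 active = GFP/RFP ratio change of at least 30% with cell ATP level not reduced by more than half and red fluorescence within 50% of control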
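Compound: 20 µM single dose, 1% DMSO / System: HT1080 RFP-PRO-GFP cells / Controls: DMSO and RFP-L50D-GFP cell wells / Read-out basis: GFP/RFP fluorescence ratio / Schedule: overnight compound exposure at 37 °C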
H9c2 TAG inh – inhibitors of triacylglycerol accumulation, primary screen, cell-based, uHTS, fluorescence, H9c2; H9c2 cells, Nile Red lipid (TAG) fluorescence; cells loaded with 200 µM oleic acid; inhibition, % at 12.5 µM; hit rate 0.66% among 230,000; AID 651582, 2012;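 active = pattern-corrected inhibition of lipid staining of at least 50% with the nuclear-stain viability signal not falling by more than 50%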;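 also: 0% = DMSO wells and 100% = triacsin C control wells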
sPLA2-III inh – human group III sPLA2 inhibitors, primary screen, biochemical, QFRET, BODIPY PC-A2 liposome substrate; Group 3 secretory phospholipase A2 (Homo sapiens), Q9NZ20; QFRET BODIPY PC-A2 liposome hydrolysis, fluorescence; inhibition, % at 12.2 µM; hit rate 0.56% among 370,000; AID 743126, 2013;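 active = inhibition above mean plus 3 SD of compounds lying within the high and low control bounds, cut at about 19% in these data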;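 also: 0% = median of test compound wells and 100% = no enzyme DMSO wells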
Target sequence (Q9NZ20 whole entry, looked up): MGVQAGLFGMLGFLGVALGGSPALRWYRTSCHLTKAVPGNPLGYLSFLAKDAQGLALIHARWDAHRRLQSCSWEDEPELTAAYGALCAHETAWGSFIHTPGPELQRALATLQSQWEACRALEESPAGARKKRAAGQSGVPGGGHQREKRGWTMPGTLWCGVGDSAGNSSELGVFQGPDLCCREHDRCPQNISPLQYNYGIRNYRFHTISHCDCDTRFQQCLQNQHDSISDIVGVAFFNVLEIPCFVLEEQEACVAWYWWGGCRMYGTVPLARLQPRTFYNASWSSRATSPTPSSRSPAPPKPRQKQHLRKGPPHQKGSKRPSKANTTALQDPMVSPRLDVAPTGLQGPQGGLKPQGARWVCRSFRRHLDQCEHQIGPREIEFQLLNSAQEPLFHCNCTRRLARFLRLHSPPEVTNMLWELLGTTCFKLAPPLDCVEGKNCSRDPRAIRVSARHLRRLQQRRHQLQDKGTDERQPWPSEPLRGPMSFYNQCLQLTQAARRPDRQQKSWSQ
Cmpd fluor yeast – flagged as fluorescent in efflux inhibitor counter-screen | shares compounds with Efflux pump inh | S. cerevisiae AD/pABC3, compound fluorescence, flow cytometry | fluorescence ratio to DMSO, % at 10 µM | hit rate 4% among 1,700 | AID 588517;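 active = fluorescence ratio to DMSO above its plate's cutoff, the plate mean ratio plus 5 SD, cut at about 210% in these data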;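 also: unstained yeast with no Nile Red so the signal is compound autofluorescence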
Mdr1 pump inh – inhibitors of Candida albicans Mdr1 efflux, confirmation, flow cytometry, singleplex, Cherry Pick1 set; hit rate 1% among 1,700; shares compounds with Efflux pump inh; AID 588518, 2011; inhibition, % at 10 µM; S. cerevisiae AD/CaMDR1, Nile Red efflux; in the data active = inhibition above about 26%;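 also: 0% = DMSO vehicle and 100% = reference inhibitor; higher means more Nile Red retained so more efflux inhibition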
CaCdr2 efflux inh – inhibitors of Candida albicans Cdr2 efflux pump, confirmation, S. cerevisiae AD/CaCDR2, flow cytometry, cherry pick 1, singleplex; hit rate 4% among 1,700; shares compounds with Efflux pump inh; Nile Red retention ratio vs DMSO, % at 10 µM; AID 588520, 2011; Nile Red retention; in the data active = Nile Red retention ratio vs DMSO above about 190%;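 also: higher ratio means more blocking of Cdr2 efflux of the dye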
CaCdr1 efflux inh – inhibitors of Candida albicans Cdr1 efflux pump, confirmation, S. cerevisiae AD/CaCDR1, flow cytometry, cherry pick 1, singleplex; shares compounds with Efflux pump inh; Nile Red efflux; inhibition, % at 10 µM; hit rate 1% among 1,700;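 active = inhibition above the screen-wide mean plus twice its standard deviation, cut at about 32% in these data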
* marks the source's active call; other numbers are inactive results; x = no result shown; + = active, no number. Shown are actives, neighbours in structure and some others; about 1.3% of the full set was active somewhere.

SMILES	Efflux pump inh	MT1-MMP act inh	H9c2 TAG inh	sPLA2-III inh	Cmpd fluor yeast	Mdr1 pump inh	CaCdr2 efflux inh	CaCdr1 efflux inh
CCNS(=O)(=O)c1ccc2c(c1)NCC2	12*	1	x	-2	105	0	95	0
COc1ccc(N/C=C/C(=O)c2ccc(Cl)cc2)cc1	15*	4	x	-15	94	0	100	0
O=C(NCCCN1CCOCC1)c1cccc(S(=O)(=O)N2CCOCC2)c1	106*	1	-10	-2	103	0	104	0
COc1ccc(/C=C/C(=O)Nc2cc(=O)n(C)c(=O)n2C)cc1	15*	1	-16	17	97	0	88	0
COc1ccccc1/C=N/NC(=O)CC(=O)NCc1cccnc1	0	3	x	-3	x	x	x	x
C#CCN1CC(N(C)CCOC(=O)c2occ3ccccc23)CS1(=O)=O (configuration not stated)	x	x	x	3	x	x	x	x
O=C(Nc1nnc(SCC(=O)N2CCOCC2)s1)c1ccccc1Cl	0	2	x	12	x	x	x	x
COc1cc(/C=C/C(=O)OCC(=O)c2ccc3c(c2)NC(=O)CO3)ccc1OC(F)F	0	-5	4	-1	x	x	x	x
O=C(Nc1ccnc(-c2cccnc2)n1)c1ccccc1Cl	0	0	-7	-6	x	x	x	x
Cc1ccc(C(C)NC(=O)c2c(-c3ccccc3)noc2C)cc1C (configuration not stated)	5.7*	0	14	-2	75	0	91	0
O=C(Oc1c(-c2ccccc2)c(=O)n2c3c(cccc13)CC2)c1ccc(F)cc1	0.6*	-1	7	8	99	0	97	0
CC(C)(C)c1nnc(NC(=O)COc2ccc3c(c2)OCO3)s1	0	4	8	-4	112	0	97	0
Nc1nonc1-n1nnc(C(=O)N/N=C/c2ccc(O)cc2)c1COc1ccc(F)cc1	0	8	7	-20	95	0	97	0
O=c1c2ccccc2nnn1Cc1cccc2ccccc12	0	1	-7	-7	x	x	x	x
COc1ccc(NC(=O)c2cccnc2SC)cc1S(=O)(=O)N1CCCCC1	0	5	x	12	x	x	x	x
CC(C)COC(=O)c1ccccc1N1C(=O)C2C3CCC(C3)C2C1=O (configuration not stated)	13*	2	x	6	104	0	94	0
O=C(O)c1cc(NS(=O)(=O)c2ccc(N3CCCCC3)c([N+](=O)[O-])c2)cc(C(=O)O)c1	11*	2	1	7	103	0	107	0
COc1ccc(/C=N/Nc2cc(C)nc(-n3nc(C)cc3C)n2)c(OC)c1	0	-3	x	-12	x	x	x	x
O=c1cc(-c2ccccc2F)oc2ccccc12	0	-2	1	1	x	x	x	x
COc1ccc(C(NC(C)=O)c2ccc3cccnc3c2O)c(OC)c1 (configuration not stated)	0	7	30	x	x	x	x	x
O=C(COC(=O)/C=C/c1ccccc1[N+](=O)[O-])NNC(=O)c1ccc(F)cc1	x	2	6	-4	x	x	x	x
CCSc1cc(N2CCOCC2)nc(-c2ccccc2)n1	0	0	x	8	103	0	97	0
O=C(Nc1ccnc(-c2cccnc2)n1)c1cccc(Cl)c1Cl	1.0*	-1	x	2	118	1	116	0
Cc1cccc(C)c1-n1c(SCC(=O)N2CC(=O)Nc3ccccc32)nc2ccccc2c1=O	8.2*	-2	-12	-8	102	0	125	95*
Nc1nonc1-n1nnc(C(=O)N/N=C/c2c(Cl)cccc2Cl)c1CSC1=NCCS1	0	7	0	-2	80	0	89	0
SMILES	Efflux pump inh	MT1-MMP act inh	H9c2 TAG inh	sPLA2-III inh	Cmpd fluor yeast	Mdr1 pump inh	CaCdr2 efflux inh	CaCdr1 efflux inh
CCOC(=O)[C@]12CCCCC/C=C\1N(CCc1ccc(Cl)cc1)C(=O)[C@H]2CC(=O)NCCc1ccccc1OC	x	x	x	-17	x	x	x	x
COc1ccc(Cl)cc1NC(=O)CN1CCc2ccccc21	0	-3	-2	3	x	x	x	x
CC1CCN(S(=O)(=O)c2ccc3c(c2)C(=NO)c2cc(S(=O)(=O)N4CCC(C)CC4)ccc2-3)CC1	0	0	84*	-5	x	x	x	x
COc1cc(C(=O)NC2CCN(C)CC2)ccc1Nc1ncc2c(n1)N(CCc1ccccc1)CCC(=O)N2C	x	20	x	-8	x	x	x	x
O=C(Oc1c(-c2ccccc2)c(=O)n2c3c(cccc13)CC2)c1ccccc1	0	0	0	-7	161	0	91	3
COc1ccc(/C=C2\SC(=O)N(CCC(=O)Nc3ccccc3)C2=O)cc1OC	7.6*	-11	x	4	97	0	97	0
C[C@@]12C(=O)Nc3cc(F)c(F)cc3C(=O)N1[C@H]1c3cc(Cl)ccc3OC[C@@H]1[C@@H]2c1ccccc1	0	-28	63*	x	113	0	114	0
CC1CCc2c(C(=O)Nc3ccc(OC(F)(F)F)cc3)csc2C1 (configuration not stated)	19*	-5	-17	16	99	0	104	0
O=C(Nc1nnc(-c2cccs2)s1)c1cccc(F)c1	0	4	6	1	x	x	x	x
CCCN(CC(=O)Nc1cc(Cl)ccc1Cl)C(=O)c1ccccn1	0	0	-6	1	x	x	x	x
CCN1CCCC1CNS(=O)(=O)c1cc(Br)cc2c1N(C(=O)C1CC1)CC2 (configuration not stated)	20*	-9	23	3	103	0	97	0
CN(C)Cc1c(O)ccc2c1O/C(=C\C=C\c1ccccc1)C2=O	0.6*	-44	10	-25	83	0	104	0
Cc1ccc(-n2c(=O)[nH]c3c(C(N)=O)nc(-c4ccc(C)o4)nc32)cc1	0	-2	x	-15	99	0	93	0

High-throughput results: PubChem, several laboratories
